Data: paper PMC3990230 (Journal of medicinal chemistry, 2010)

Assays:
[1] = system: IKK; format: cell-based, Human; settings: A549 cells, TNFα induced, Western blot
Method in brief: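 A549 cells were pretreated with test compound at varying concentrations (4 hr), then stimulated with TNFα. Phosphorylation read-out: lysates taken at 7 min, probed anti-pS32-IκB, stripped and re-probed for total IκB. Stability read-out: TNFα 10 ng/ml for 20 min, total IκB only. NP-40 lysis (pH 7.4, phosphatase/protease inhibitors), 12.5% SDS-PAGE, nitrocellulose, 5% milk/TBS-T block, primary antibody ≥2 hr.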

[2] = molecular target: T1, recombinant IKKβ (Homo sapiens, UniProt O14920); experiment: In vitro IKK assay: 32P incorporation into GST-IκB; format: biochemical; settings: 30 min at 30°C
T1 sequence (O14920 1-756): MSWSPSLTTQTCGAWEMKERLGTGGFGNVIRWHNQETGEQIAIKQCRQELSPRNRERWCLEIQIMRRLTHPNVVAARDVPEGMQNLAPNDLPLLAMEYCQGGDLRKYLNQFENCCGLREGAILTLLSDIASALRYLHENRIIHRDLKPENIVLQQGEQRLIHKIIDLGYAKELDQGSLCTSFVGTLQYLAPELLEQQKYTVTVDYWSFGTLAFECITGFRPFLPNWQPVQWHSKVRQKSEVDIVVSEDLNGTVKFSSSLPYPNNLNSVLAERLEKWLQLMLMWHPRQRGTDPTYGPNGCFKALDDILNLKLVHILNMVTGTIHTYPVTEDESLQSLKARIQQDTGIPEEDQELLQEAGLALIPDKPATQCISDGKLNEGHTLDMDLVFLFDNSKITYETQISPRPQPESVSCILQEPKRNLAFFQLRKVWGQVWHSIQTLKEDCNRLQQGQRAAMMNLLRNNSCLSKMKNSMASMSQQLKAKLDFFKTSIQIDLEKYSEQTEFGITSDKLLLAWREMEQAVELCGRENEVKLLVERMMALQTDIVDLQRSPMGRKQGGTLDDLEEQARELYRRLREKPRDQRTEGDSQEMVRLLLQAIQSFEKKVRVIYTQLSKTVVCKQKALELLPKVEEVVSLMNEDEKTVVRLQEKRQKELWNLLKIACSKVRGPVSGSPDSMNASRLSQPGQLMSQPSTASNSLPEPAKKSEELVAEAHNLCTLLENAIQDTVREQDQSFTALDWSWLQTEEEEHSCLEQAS
Method in brief: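 Activated recombinant IKKβ (40 ng) in MOPS buffer (pH 7.0) preincubated with test compound for 30 min at room temperature. Mg-ATP mix (100 μM ATP), purified GST-IκBα (5 μg) and [γ-32P]ATP (0.5 μCi) added, then 30 min at 30°C. Reaction stopped by boiling in SDS sample buffer. Samples run on 12.5% SDS-PAGE with Coomassie staining. Read by autoradiography and scintillation counting of excised bands. Controls lacked enzyme or compound.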

[3] = system: A549 cells; experiment: Clonogenic assay; format: cell-based, Human; settings: 9 day incubation
Method in brief: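 A549 cells seeded at 200 cells/well and incubated overnight, then exposed to test compound or DMSO vehicle. Medium and compound replaced every 3 days, for 9 days in total. Cells fixed in 10% TCA for 30 min at 4°C, water-washed, SRB-stained and rinsed with 1% acetic acid. Plates scanned, colonies counted and normalized to DMSO control.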

[4] = system: NF-κB; experiment: NF-κB translocation assay; format: cell-based, Human; settings: A549 cells, TNFα induced

Molecule | block of IκB phosphorylation and degradation (in words) [1] | effect on IKKβ catalyzed incorporation of 32P into GST-IκB (in words) [2] | concentration with detectable inhibition of colony forming activity [3] [µM] | fold greater potency than curcumin in blocking nuclear localization of NF-κB [4]
5-hydroxy-1, 7-bis(4-hydroxy-3-methoxyphenyl)hepta-1, 4, 6-trien-3-one [Curcumin, reference compound] | block IκB phosphorylation and degradation when high concentrations were used | no obvious effect | 4 | 
COc1cc(C=C(C(=O)/C=C/c2ccc(OC)c(OC)c2)C(=O)/C=C/c2ccc(OC)c(OC)c2)ccc1O [Compound 17, (1E,6E)-1,7-bis(3,4-dimethoxyphenyl)-4-(4-hydroxy-3-methoxybenzylidene)hepta-1,6-diene-3,5-dione] | potently block the IκB phosphorylation and degradation in a lower concentration | dose-dependent inhibition of IKKβ |  | more than 10 fold
COc1ccc(/C=C/C(=O)C(=Cc2ccc(F)cc2)C(=O)/C=C/c2ccc(OC)c(OC)c2)cc1OC [Compound 21, (1E,6E)-1,7-bis(3,4-dimethoxyphenyl)-4-(4-fluorobenzylidene)hepta-1,6-diene-3,5-dione] | potently block the IκB phosphorylation and degradation in a lower concentration | dose-dependent inhibition of IKKβ |  | more than 10 fold
COc1cc(/C=C/C(=O)C(=Cc2cccc(OC)c2OC)C(=O)/C=C/c2ccc(O)c(OC)c2)ccc1O [Compound 35, (1E,6E)-4-(2,3-dimethoxybenzylidene)-1,7-bis(4-hydroxy-3-methoxyphenyl)hepta-1,6-diene-3,5-dione] | potently block the IκB phosphorylation and degradation in a lower concentration | dose-dependent inhibition of IKKβ |  | 
